The values below come from PubChem BioAssay.

Values without a mark were called inactive. For part of these data: Measured potencies and affinities stand elsewhere. Active and inactive are the calls of the source.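 How the source made its calls, unless noted: active means active in primary screen and both duplicates, each dropping signal beyond three positive-control SD with fluorescence still positive; inactive means the rest.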

Chain of Short transient receptor potential channel 4 (Mus musculus) (Q9QUQ5 whole entry, looked up): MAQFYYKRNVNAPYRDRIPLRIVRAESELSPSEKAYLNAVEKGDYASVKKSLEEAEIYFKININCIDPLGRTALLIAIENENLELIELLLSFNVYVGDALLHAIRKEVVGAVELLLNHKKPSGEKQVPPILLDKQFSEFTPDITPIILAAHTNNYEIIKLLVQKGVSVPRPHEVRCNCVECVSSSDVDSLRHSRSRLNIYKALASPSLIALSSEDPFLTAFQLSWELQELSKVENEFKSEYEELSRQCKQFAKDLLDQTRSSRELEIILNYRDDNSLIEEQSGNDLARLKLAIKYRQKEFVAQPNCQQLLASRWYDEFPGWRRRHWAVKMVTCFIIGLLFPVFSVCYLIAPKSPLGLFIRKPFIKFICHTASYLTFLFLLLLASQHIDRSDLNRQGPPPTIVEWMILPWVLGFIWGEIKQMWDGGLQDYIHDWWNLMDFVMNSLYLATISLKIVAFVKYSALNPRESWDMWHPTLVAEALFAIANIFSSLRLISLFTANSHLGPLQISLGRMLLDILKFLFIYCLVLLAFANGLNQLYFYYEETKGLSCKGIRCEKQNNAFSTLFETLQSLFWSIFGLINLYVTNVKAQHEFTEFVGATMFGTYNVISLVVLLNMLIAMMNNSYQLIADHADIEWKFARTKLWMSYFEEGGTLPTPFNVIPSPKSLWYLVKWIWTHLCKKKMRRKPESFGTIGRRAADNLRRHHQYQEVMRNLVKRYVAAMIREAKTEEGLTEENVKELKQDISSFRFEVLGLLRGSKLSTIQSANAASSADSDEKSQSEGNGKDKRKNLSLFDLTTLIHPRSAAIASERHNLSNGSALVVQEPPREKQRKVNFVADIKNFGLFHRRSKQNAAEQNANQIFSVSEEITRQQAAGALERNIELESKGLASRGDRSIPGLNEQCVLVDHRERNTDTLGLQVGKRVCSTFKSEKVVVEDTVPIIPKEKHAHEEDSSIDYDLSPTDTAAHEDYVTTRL
Chain of Short transient receptor potential channel 6 (Mus musculus) (Q61143 whole entry, looked up): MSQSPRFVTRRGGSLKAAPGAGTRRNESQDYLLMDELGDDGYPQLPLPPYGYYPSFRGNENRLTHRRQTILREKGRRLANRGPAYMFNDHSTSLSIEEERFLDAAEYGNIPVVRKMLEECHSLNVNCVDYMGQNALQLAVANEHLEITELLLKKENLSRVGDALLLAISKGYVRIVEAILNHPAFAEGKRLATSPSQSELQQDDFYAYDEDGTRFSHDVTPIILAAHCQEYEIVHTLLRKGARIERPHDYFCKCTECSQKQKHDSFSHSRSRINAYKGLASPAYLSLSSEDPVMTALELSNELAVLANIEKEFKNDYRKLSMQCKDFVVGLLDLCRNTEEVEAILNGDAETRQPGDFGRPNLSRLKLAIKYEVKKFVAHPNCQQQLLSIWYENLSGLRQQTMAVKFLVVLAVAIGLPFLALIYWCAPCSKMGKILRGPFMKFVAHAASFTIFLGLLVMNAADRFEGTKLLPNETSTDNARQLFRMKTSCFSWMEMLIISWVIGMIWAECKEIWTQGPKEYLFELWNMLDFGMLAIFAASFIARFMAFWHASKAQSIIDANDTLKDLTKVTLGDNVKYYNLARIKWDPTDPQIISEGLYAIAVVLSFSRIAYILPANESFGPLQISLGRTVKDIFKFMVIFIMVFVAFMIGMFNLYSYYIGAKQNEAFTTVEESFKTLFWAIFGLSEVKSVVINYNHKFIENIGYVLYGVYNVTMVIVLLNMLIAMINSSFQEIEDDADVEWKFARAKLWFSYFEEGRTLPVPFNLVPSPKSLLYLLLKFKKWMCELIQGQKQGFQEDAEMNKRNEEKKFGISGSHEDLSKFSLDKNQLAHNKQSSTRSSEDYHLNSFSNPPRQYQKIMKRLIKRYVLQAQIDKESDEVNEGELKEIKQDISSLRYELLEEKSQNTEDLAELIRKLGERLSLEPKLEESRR

One test has as its target Short transient receptor potential channel 4 (Mus musculus) (UniProt Q9QUQ5). Put plainly: block of DAMGO-driven TRPC4 calcium entry – cell-based, HEK293 TRPC4/mu-opioid, Fluo-4 calcium, dose response (AID 434942;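 active means primary screen inhibitor hit that blocks the TRPC4 channel at some tested dose, yielding a dose curve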). The note with it: HEK293 TRPC4/mu-opioid cells, DAMGO-evoked Fluo-4 calcium ratio; series mostly up to 20 µM; ratio response (lower = inhibition): at the top concentration.
In the case of `COC(=O)c1ccccc1NC(=O)c1cnn2cccnc12`, the “ratio response (lower = inhibition)” value is 53.5.
Still for that read-out and setting: for `Cc1cc(Cl)ccc1OC(C)C(=O)Nc1ccccc1N1CCOCC1` (stereo not drawn) the value was 10.3.
On the same count and under the same terms, for `CC(C(=O)c1ccc(Br)cc1)[n+]1cccc(NC(=O)c2ccccc2)c1` (stereo not drawn) the value was 7.88.
Same read-out and setting: for `Cn1c(SCCOc2ccccc2F)nc2ccccc2c1=O` the value was 82.5; for `O=C(CN1CCCN(S(=O)(=O)c2ccc(F)cc2)CC1)Nc1ccccc1Br`, 44.8.
As for `Cc1c(CCOC(=O)c2ccccc2)sc[n+]1CC(=O)c1ccc(Br)cc1`, the “ratio response (lower = inhibition)” value was -3.66.
Same read-out and setting: for `Cc1c(N2C(=O)/C(=C/c3ccccc3)SC2=S)c(=O)n(-c2ccccc2)n1C` the value was 20.4; for `CCOC(=O)Cc1csc(NC(=O)NC2(C(F)(F)F)Oc3cc(Cl)c(Cl)cc3O2)n1`, 123.
On the same count and under the same terms, to `CCCn1nc(C(=O)NC2CCCc3ccccc32)c2ccccc2c1=O` (stereo not drawn) belongs 77.1.
Consider `CCOC(=O)c1c(C)n(-c2ccc(C)cc2)c2ccc(OCC(O)CNCC3CCCO3)cc12` (stereo not drawn), for which the “ratio response (lower = inhibition)” value was 51.3.
Same read-out and setting: to `O=C(NCCCN1CCN(CCCNC(=O)c2cccc(Cl)c2)CC1)c1cccc(Cl)c1` belongs 88.5; to `COC(=O)[C@@]12CCCCN1[C@H](c1ccc(-c3ccc(C(C)=O)cc3)cc1)[C@@H]1C(=O)N(C)C(=O)[C@@H]12`, 78.9.
For `Cc1ccc(CNC(=O)CSc2nc(=O)n3ccccc3n2)cc1`, the “ratio response (lower = inhibition)” value was 56.8.
On the same count and under the same terms, to `CCCCCCc1cc2cc(-c3nnc(-c4ccccc4O)o3)c(=O)oc2cc1O` belongs 70.5; to `CCCCN(C)CCNC(=O)C1CCCN(S(=O)(=O)c2cccc3nsnc23)C1` (stereo not drawn), 103.
For `Cc1cccc(NC(=O)CNC(=O)CN2C(=O)NC3(CCCCC3C)C2=O)c1C` (stereo not drawn), the “ratio response (lower = inhibition)” value is 61.
`CC(C)c1ccc(OCc2ccc(C(=O)N3CCCC3)o2)cc1`: the “ratio response (lower = inhibition)” value is 95.4.
Still for that read-out and setting: to `COc1ccc(-n2cc(CNCc3cnc4ccccn34)c(-c3cccc(F)c3)n2)cc1` belongs 2.66; to `COc1ccc(CCN2C(=S)N(C)C(=O)C2CC(=O)Nc2ccc(F)cc2)cc1` (stereo not drawn), 62.9.
The same measure, in the same setting: for `CCOC(=O)C1=NNC(C(=O)c2ccc(Cl)cc2)C1c1ccc(OC)cc1` (stereo not drawn) the value was 49.8.
Turning to `Cc1ccc(C(C)C)c(OCCCCN2CCNCC2)c1`, the “ratio response (lower = inhibition)” value was 140.
The same measure, in the same setting: for `CCOC(=O)CSc1nc2ccccc2c(=O)n1C1CCCC1` the value was 9.59; for `Clc1ccc(Cl)c(OCCCCN2CCNCC2)c1`, 50.8.
Still for that read-out and setting: for `COc1ccc(-c2cc(C(=O)N3CC(C)CC(C)C3)c3ccccc3n2)cc1` (stereo not drawn) the value was 41.7.
Still for that read-out and setting: to `Cn1c(N2CCC(C(N)=O)CC2)nc2c1c(=O)n(Cc1ccc(Br)cc1)c(=O)n2C` belongs 121; to `OC1(c2ccc(Cl)cc2)CN(c2ccccc2)C2=[N+]1CCS2` (stereo not drawn), 2.62; to `CCN(CCCNC(=O)CCCOc1cc(=O)n(C)c2ccccc12)Cc1ccccc1`, 113.
For the molecule `O=C(NN/C(=N/S(=O)(=O)c1ccc(Cl)cc1)c1ccccc1)c1cccc(Cl)c1`, the “ratio response (lower = inhibition)” value was 96.6.
Still for that read-out and setting: to `CCn1c2ccc(F)cc2c2nnc(NN)nc21` belongs 23.2; to `CCN(CC)CCOCCOc1ccc(Cl)c2ccccc12`, 32.1; to `O=C(NCCCN1CCCC1=O)c1ccc(CNS(=O)(=O)c2ccc(F)cc2)cc1`, 63.7.
Still for that read-out and setting: for `Cc1noc(C)c1COC(=O)[C@@H](NC(=O)c1ccccc1Cl)C(C)C` the value was 60.1; for `C/C=C/Cn1c(SCCCc2ccccc2)nc2c1c(=O)[nH]c(=O)n2C`, 147.
On the same count and under the same terms, to `O=[N+]([O-])c1ccc2c(c1)C=C1CCCCC1(N1CCCC1)O2` (stereo not drawn) belongs 26.4; to `COc1ccc(CCn2c(=S)[nH]c3cc(C(=O)N4CCOCC4)ccc3c2=O)cc1OC`, 61.5.
For the molecule `CN(C)CCCCOc1cccc(Br)c1`, the “ratio response (lower = inhibition)” value is 78.3.
Still for that read-out and setting: to `CC1=CC(=O)C(C(C)C)=C/C1=N/OS(=O)(=O)c1ccccc1` belongs 104; to `O=C1CC(NS(=O)(=O)c2cccs2)CN1c1ccccc1` (stereo not drawn), 83.4; to `OCCNCc1cc(Br)ccc1OCc1ccccc1`, 3.87.

The next test addresses Short transient receptor potential channel 6 (Mus musculus) (UniProt Q61143). Put plainly: TRPC6 blockade by TRPC4 inhibitor hits – cell-based, HEK293, membrane potential dye, duplicate, selectivity assay for TRPC4 inhibitor project, confirmation (AID 434948). Conditions: HEK293 TRPC6, membrane potential dye fluorescence, at 10 µM, stimulated with maximal-effect acetylcholine; hits give high values. In a few lines:
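Test system: TRPC6-expressing HEK293 cells / Probe or stimulus: acetylcholine at maximal (ECmax) concentration, added after compound / Schedule: dye 45 min RT, compound 110 s, agonist read 110 s / Technique: membrane potential dye fluorescence, kinetic read / Read-out basis: control-normalized integrated fluorescence ratio / Repeats: two replicates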
`COC(=O)c1ccccc1NC(=O)c1cnn2cccnc12`: the molecule was called inactive.
Same read-out and setting: to `Cc1cc(Cl)ccc1OC(C)C(=O)Nc1ccccc1N1CCOCC1` (stereo not drawn) belongs “inactive”; to `CC(C(=O)c1ccc(Br)cc1)[n+]1cccc(NC(=O)c2ccccc2)c1` (stereo not drawn), “inactive”; to `Cn1c(SCCOc2ccccc2F)nc2ccccc2c1=O`, “inactive”.
On the same count and under the same terms, to `O=C(CN1CCCN(S(=O)(=O)c2ccc(F)cc2)CC1)Nc1ccccc1Br` belongs “inactive”; to `Cc1c(CCOC(=O)c2ccccc2)sc[n+]1CC(=O)c1ccc(Br)cc1`, “inactive”.
The same measure, in the same setting: for `Cc1c(N2C(=O)/C(=C/c3ccccc3)SC2=S)c(=O)n(-c2ccccc2)n1C` the value was “inactive”; for `CCOC(=O)Cc1csc(NC(=O)NC2(C(F)(F)F)Oc3cc(Cl)c(Cl)cc3O2)n1`, “inactive”.
For `CCCn1nc(C(=O)NC2CCCc3ccccc32)c2ccccc2c1=O` (stereo not drawn), the outcome was inactive.
Same read-out and setting: for `CCOC(=O)c1c(C)n(-c2ccc(C)cc2)c2ccc(OCC(O)CNCC3CCCO3)cc12` (stereo not drawn) the value was “inactive”; for `O=C(NCCCN1CCN(CCCNC(=O)c2cccc(Cl)c2)CC1)c1cccc(Cl)c1`, “inactive”; for `COC(=O)[C@@]12CCCCN1[C@H](c1ccc(-c3ccc(C(C)=O)cc3)cc1)[C@@H]1C(=O)N(C)C(=O)[C@@H]12`, “inactive”.
In the case of `Cc1ccc(CNC(=O)CSc2nc(=O)n3ccccc3n2)cc1`, the result was inactive.
Consider `CCCCCCc1cc2cc(-c3nnc(-c4ccccc4O)o3)c(=O)oc2cc1O`, for which the molecule was classed as inactive.
The same measure, in the same setting: for `CCCCN(C)CCNC(=O)C1CCCN(S(=O)(=O)c2cccc3nsnc23)C1` (stereo not drawn) the value was “inactive”; for `Cc1cccc(NC(=O)CNC(=O)CN2C(=O)NC3(CCCCC3C)C2=O)c1C` (stereo not drawn), “inactive”.
Same read-out and setting: for `CC(C)c1ccc(OCc2ccc(C(=O)N3CCCC3)o2)cc1` the value was “inactive”; for `COc1ccc(-n2cc(CNCc3cnc4ccccn34)c(-c3cccc(F)c3)n2)cc1`, “inactive”.
Same read-out and setting: for `COc1ccc(CCN2C(=S)N(C)C(=O)C2CC(=O)Nc2ccc(F)cc2)cc1` (stereo not drawn) the value was “inactive”.
As for `CCOC(=O)C1=NNC(C(=O)c2ccc(Cl)cc2)C1c1ccc(OC)cc1` (stereo not drawn), the call was inactive.
Same read-out and setting: for `Cc1ccc(C(C)C)c(OCCCCN2CCNCC2)c1` the value was “inactive”.
Same read-out and setting: to `CCOC(=O)CSc1nc2ccccc2c(=O)n1C1CCCC1` belongs “inactive”; to `Clc1ccc(Cl)c(OCCCCN2CCNCC2)c1`, “inactive”.
The same measure, in the same setting: for `COc1ccc(-c2cc(C(=O)N3CC(C)CC(C)C3)c3ccccc3n2)cc1` (stereo not drawn) the value was “inactive”.
Consider `Cn1c(N2CCC(C(N)=O)CC2)nc2c1c(=O)n(Cc1ccc(Br)cc1)c(=O)n2C`, for which the call was inactive.
The same measure, in the same setting: to `OC1(c2ccc(Cl)cc2)CN(c2ccccc2)C2=[N+]1CCS2` (stereo not drawn) belongs “inactive”.
Still for that read-out and setting: to `CCN(CCCNC(=O)CCCOc1cc(=O)n(C)c2ccccc12)Cc1ccccc1` belongs “inactive”; to `O=C(NN/C(=N/S(=O)(=O)c1ccc(Cl)cc1)c1ccccc1)c1cccc(Cl)c1`, “inactive”.
On the same count and under the same terms, for `CCn1c2ccc(F)cc2c2nnc(NN)nc21` the value was “inactive”; for `CCN(CC)CCOCCOc1ccc(Cl)c2ccccc12`, “inactive”; for `O=C(NCCCN1CCCC1=O)c1ccc(CNS(=O)(=O)c2ccc(F)cc2)cc1`, “inactive”.
For `Cc1noc(C)c1COC(=O)[C@@H](NC(=O)c1ccccc1Cl)C(C)C`, the call was inactive.
The same measure, in the same setting: for `C/C=C/Cn1c(SCCCc2ccccc2)nc2c1c(=O)[nH]c(=O)n2C` the value was “inactive”; for `O=[N+]([O-])c1ccc2c(c1)C=C1CCCCC1(N1CCCC1)O2` (stereo not drawn), “inactive”.
On the same count and under the same terms, for `COc1ccc(CCn2c(=S)[nH]c3cc(C(=O)N4CCOCC4)ccc3c2=O)cc1OC` the value was “inactive”.
Same read-out and setting: for `CN(C)CCCCOc1cccc(Br)c1` the value was “inactive”; for `CC1=CC(=O)C(C(C)C)=C/C1=N/OS(=O)(=O)c1ccccc1`, “inactive”.
Regarding `O=C1CC(NS(=O)(=O)c2cccs2)CN1c1ccccc1` (stereo not drawn), the call was inactive.
`OCCNCc1cc(Br)ccc1OCc1ccccc1`: the molecule was classed as inactive.
